From ChEMBL document CHEMBL1152967, “Scalarane-based sesterterpenoid RCE-protease inhibitors isolated from the Indonesian marine sponge Carteriospongia foliascens” (J Nat Prod, 2009)
Converted amounts (≈) assume the structure as drawn.

How the values were obtained:
[1] = Cytotoxicity against human MDA468 cells harboring mutated PTEN and p53 after 3 days; format: functional, cell-based; conditions: MDA-MB-468, 72 h
[2] = test system: PC-3; assay: Cytotoxicity against human PC3 cells harboring mutated PTEN and p53 after 3 days; format: functional, cell-based; conditions: PC-3, 72 h
[3] = target: T1, CAAX prenyl protease 2 (Homo sapiens, UniProt Q9Y256); assay: Inhibition of human RCE1
T1 sequence (Q9Y256 whole entry): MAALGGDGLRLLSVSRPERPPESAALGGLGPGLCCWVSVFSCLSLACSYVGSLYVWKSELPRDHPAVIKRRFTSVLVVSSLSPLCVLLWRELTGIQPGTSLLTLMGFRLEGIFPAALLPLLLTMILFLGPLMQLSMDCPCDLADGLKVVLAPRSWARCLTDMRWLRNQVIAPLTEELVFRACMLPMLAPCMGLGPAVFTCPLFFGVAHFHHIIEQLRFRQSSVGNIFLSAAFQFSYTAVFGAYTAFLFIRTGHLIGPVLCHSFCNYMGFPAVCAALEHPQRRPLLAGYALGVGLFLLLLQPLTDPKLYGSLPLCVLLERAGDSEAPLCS
Outline: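 Substrate was a fluorescent-labeled peptide from the carboxy terminus of farnesylated K-Ras. Cleavage was analyzed by reversed-phase HPLC. IC50 is reported in µg/mL.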

[4] = test system: Caco-2; assay: Cytotoxicity against human Caco-2 cells harboring wild type Ras after 3 days; format: functional, cell-based; conditions: Caco-2, 72 h
[5] = test system: LoVo; assay: Cytotoxicity against human LoVo cells harboring mutated K-Ras after 3 days; format: functional, cell-based; conditions: 72 h

IC50 [3]	SMILES	IC50 [1]	IC50 [2]	IC50 [4]	IC50 [5]
7.31 µM	CCO[C@@H]1C[C@H]2[C@]3(C)CC[C@H]4[C@@](C)(CC)CCC[C@]4(C)[C@H]3C[C@H](OC(=O)CC(O)C(C)C)[C@]2(C)C2=C1C(C)(O)OC2=O (stereo not given in full)	4.4 µg/mL (≈ 7.47 µM)	3.2 µg/mL (≈ 5.43 µM)	4.2 µg/mL (≈ 7.13 µM)	2.9 µg/mL (≈ 4.93 µM)
17 µM	CCC(O)CC(=O)O[C@H]1C[C@@H]2[C@@]3(C)CCC[C@](C)(CC)[C@@H]3CC[C@@]2(C)[C@@H]2C=CC3=C(C(=O)OC3(C)O)[C@@]12C (stereo not given in full)	> 10 µg/mL	3.7 µg/mL (≈ 7 µM)	6.2 µg/mL (≈ 11.7 µM)	3.4 µg/mL (≈ 6.43 µM)
> 199 µM	CCC(O)CC(=O)O[C@H]1C[C@H]2[C@@](C)(CC[C@H]3[C@@](C)(CC)CCC[C@]23C)[C@@H]2C[C@@H](O)C(C(C)=O)=C[C@@]12C (stereo not given in full)	> 10 µg/mL	> 10 µg/mL	> 10 µg/mL	> 10 µg/mL
73.5 µM	CC[C@@]1(C)CCC[C@]2(C)[C@H]3C[C@H](OC(=O)CC(O)C(C)C)[C@]4(C)C=C(C(C)=O)[C@H](O)C[C@H]4[C@]3(C)CC[C@@H]12 (stereo not given in full)	9.5 µg/mL (≈ 18.4 µM)	3.8 µg/mL (≈ 7.35 µM)	3.4 µg/mL (≈ 6.58 µM)	7.6 µg/mL (≈ 14.7 µM)
